Active and inactive are the calls of the source. The calls are words filed in the database; no cut-off is given here.
What was measured:
[1] = target: T1, Sphingosine kinase 2 (Homo sapiens) (UniProt Q9NRA0); experiment: Inhibition of SPHK2 in human U937 cells assessed as decrease in S1P levels after 2 hrs by LC-MS/MS analysis; type: cell-based
T1 sequence (whole entry): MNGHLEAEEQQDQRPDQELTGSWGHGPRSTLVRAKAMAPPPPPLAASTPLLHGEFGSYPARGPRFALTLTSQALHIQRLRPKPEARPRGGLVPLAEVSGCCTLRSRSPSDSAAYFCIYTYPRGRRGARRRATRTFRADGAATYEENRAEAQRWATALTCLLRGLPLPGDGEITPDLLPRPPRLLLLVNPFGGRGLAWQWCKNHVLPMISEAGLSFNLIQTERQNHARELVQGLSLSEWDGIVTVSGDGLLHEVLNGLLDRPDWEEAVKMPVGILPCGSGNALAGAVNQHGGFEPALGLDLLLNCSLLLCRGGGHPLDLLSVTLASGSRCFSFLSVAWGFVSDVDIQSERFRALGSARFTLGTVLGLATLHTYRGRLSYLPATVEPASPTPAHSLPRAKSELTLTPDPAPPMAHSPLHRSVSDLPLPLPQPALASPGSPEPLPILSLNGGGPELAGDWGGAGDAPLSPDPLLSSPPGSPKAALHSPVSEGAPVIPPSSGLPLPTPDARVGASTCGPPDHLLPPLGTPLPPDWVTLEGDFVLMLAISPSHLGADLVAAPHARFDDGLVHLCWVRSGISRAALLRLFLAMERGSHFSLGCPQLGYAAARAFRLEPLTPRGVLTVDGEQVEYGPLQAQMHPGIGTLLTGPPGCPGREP
Summary of the method: (§1)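 U937 human histiocytic lymphoma cells (express both SphK isotypes) incubated with compound for 2 h, pelleted, lysed; 2–3 × 10⁶ cells extracted in methanol:chloroform (3:1) with D7-S1P/D7-sphingosine internal standards, KOH hydrolysis, then S1P and sphingosine measured by LC-MS-MS. Expressed as pmol per 10⁶ cells; duplicate experiments; unpaired t test against control.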

Mus musculus [2] = experiment: In vivo inhibition of SPHK2 in C57BL/6J mouse assessed as increase in S1P levels at 10 mg/kg, ip after 24 hrs by LC-MS/MS analysis; type: functional, organism-based
Summary of the method: (§2)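 Single intraperitoneal dose of 10 mg/kg in C57BL6/j mice, groups of 3 to 4; vehicle controls received an equal volume of 2% hydroxypropyl-β-cyclodextrin. Blood was sampled at set time points over 24 h. Whole blood (10 μl) was extracted in methanol:chloroform (3:1) with D7-S1P and D7-sphingosine internal standards, base-hydrolysed with KOH, and S1P quantified by reverse-phase C18 LC-MS-MS.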

Sphingosine kinase 2 [3] = target: T2, Sphingosine kinase 2 (Homo sapiens, UniProt Q9NRA0); experiment: Inhibition of recombinant human SPHK2 at using sphingosine as substrate after 30 mins in presence of gamma-[32P]-ATP by liquid scintillation counting
T2 sequence (Q9NRA0 whole entry): T1 sequence (whole entry)

[4] = target: T1, Sphingosine kinase 2 (Homo sapiens); experiment: Inhibition of recombinant human SPHK2 assessed as residual activity at 0.3 uM using sphingosine as substrate after 30 mins in presence of gamma-[32P]-ATP by liquid scintillation counting relative to control
Summary of the method: (§3)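 Recombinant human SphK1 or SphK2 from cell lysate, briefly incubated with or without compound at 0.3 μM, sphingosine (5 μM for SphK1, 10 μM for SphK2) and 250 μM γ-[³²P]ATP. Radiolabelled S1P extracted, resolved by TLC and counted by scintillation. Activity reported as % of no-inhibitor control; triplicate.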

[5] = target: T1, Sphingosine kinase 2 (Homo sapiens); experiment: Inhibition of SPHK2 in human U937 cells assessed as effect on sphingosine levels at 0.3 to 1 uM after 2 hrs by LC-MS/MS analysis; type: cell-based; summary of the method: as §1
[6] = target: T1, Sphingosine kinase 2 (Homo sapiens); experiment: Inhibition of SPHK2 in human U937 cells assessed as effect on sphingosine levels at 0.1 to 1 uM after 2 hrs by LC-MS/MS analysis; type: cell-based; summary of the method: as §1
Mus musculus [7] = experiment: In vivo inhibition of SPHK2 in C57BL/6J mouse assessed as increase in S1P levels at 10 mg/kg, ip after 2 to 6 hrs by LC-MS/MS analysis; type: functional, organism-based; summary of the method: as §2
[8] = Selectivity ratio of Ki for recombinant human SPHK1 to Ki for recombinant mouse SPHK2
Sphingosine kinase 2 [9] = target: T3, Sphingosine kinase 2 (Mus musculus, UniProt Q9JIA7); experiment: Inhibition of recombinant mouse SPHK2 using sphingosine as substrate in presence ATP
T3 sequence (Q9JIA7 whole entry): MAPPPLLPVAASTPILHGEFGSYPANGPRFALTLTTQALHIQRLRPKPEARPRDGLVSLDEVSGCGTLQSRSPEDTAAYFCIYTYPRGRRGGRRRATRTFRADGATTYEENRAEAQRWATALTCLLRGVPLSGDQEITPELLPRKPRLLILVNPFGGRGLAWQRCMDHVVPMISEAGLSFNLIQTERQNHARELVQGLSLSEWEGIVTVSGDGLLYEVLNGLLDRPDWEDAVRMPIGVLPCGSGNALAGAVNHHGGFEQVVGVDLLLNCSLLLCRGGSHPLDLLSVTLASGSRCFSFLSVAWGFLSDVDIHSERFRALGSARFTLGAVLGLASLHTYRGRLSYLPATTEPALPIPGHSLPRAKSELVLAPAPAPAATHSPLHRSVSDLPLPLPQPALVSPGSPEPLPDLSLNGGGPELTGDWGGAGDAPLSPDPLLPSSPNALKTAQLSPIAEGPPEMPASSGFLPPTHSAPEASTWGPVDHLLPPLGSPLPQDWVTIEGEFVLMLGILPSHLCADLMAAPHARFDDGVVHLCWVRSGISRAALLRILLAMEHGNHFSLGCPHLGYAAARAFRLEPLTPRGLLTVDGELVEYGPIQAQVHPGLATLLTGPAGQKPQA

Sphingosine kinase 1 [10] = target: T4, Sphingosine kinase 1 (Homo sapiens, UniProt Q9NYA1); experiment: Inhibition of recombinant human SPHK1 using sphingosine as substrate in presence ATP; summary of the method: as §3
T4 sequence (Q9NYA1 whole entry): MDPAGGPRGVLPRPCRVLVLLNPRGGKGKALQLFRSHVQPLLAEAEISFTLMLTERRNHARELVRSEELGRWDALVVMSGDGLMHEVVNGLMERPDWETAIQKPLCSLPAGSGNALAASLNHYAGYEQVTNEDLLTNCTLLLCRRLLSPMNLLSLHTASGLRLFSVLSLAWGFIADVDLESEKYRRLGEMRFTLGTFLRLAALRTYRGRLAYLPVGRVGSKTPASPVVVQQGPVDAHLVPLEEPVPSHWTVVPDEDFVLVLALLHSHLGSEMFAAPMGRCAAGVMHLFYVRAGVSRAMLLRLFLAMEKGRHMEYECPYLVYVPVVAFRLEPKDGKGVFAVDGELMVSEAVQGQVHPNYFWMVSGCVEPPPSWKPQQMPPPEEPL

Sphingosine kinase 1 [11] = target: T4, Sphingosine kinase 1
[12] = target: T1, Sphingosine kinase 2 (Homo sapiens); experiment: Inhibition of recombinant human SPHK2 using sphingosine as substrate up to 1 uM after 30 mins in presence of gamma-[32P]-ATP by liquid scintillation counting

N=C(N)N1CCC[C@H]1Cc1nc(-c2ccc(Nc3nc(-c4ccc(-c5ccccc5)cc4)cs3)cc2)no1
inhibition [1]: Dose-dependent effect
inhibition (Mus musculus [2]): inactive
Ki (Sphingosine kinase 2 [3]): 90 nM
Activity [4]: 27%
inhibition [5]: Active
inhibition [6]: Active
inhibition (Mus musculus [7]): Active

N=C(N)N1CCC[C@H]1Cc1nc(-c2ccc(Nc3nc(-c4cc(F)cc(C(F)(F)F)c4)cs3)cc2)no1
Ki (Sphingosine kinase 2 [3]): 170 nM
Activity [4]: 30%

N=C(N)N1CCC[C@H]1Cc1nc(-c2ccc(Nc3nc(-c4cccc(Br)c4)cs3)cc2)no1
Activity [4]: 44%

COc1ccc(-c2csc(Nc3ccc(-c4noc(C[C@@H]5CCCN5C(=N)N)n4)cc3)n2)cc1
Activity [4]: 100%

N=C(N)N1CCC[C@H]1Cc1nc(-c2ccc(Nc3nc(-c4cc(C(F)(F)F)cc(C(F)(F)F)c4)cs3)cc2)no1
Activity [4]: 63%

N=C(N)N1CCC[C@H]1Cc1nc(-c2ccc(Nc3nc(-c4cc(C(F)(F)F)ccc4F)cs3)cc2)no1
Activity [4]: 48%

N=C(N)N1CCC[C@H]1Cc1nc(-c2ccc(Nc3nc(-c4ccc(-c5ccc(C(F)(F)F)cc5)cc4)cs3)cc2)no1
Activity [4]: 96%

N=C(N)N1CCC[C@H]1Cc1nc(-c2ccc(Nc3nc(-c4ccccc4)cs3)cc2)no1
Activity [4]: 83%

N=C(N)N1CCC[C@H]1Cc1nc(-c2ccc(Nc3nc(-c4ccc(OC(F)(F)F)cc4)cs3)cc2)no1
Ki (Sphingosine kinase 2 [3]): 250 nM
Activity [4]: 44%

N=C(N)N1CCC[C@H]1Cc1nc(-c2ccc(Nc3nc(-c4cccc(F)c4)cs3)cc2)no1
Activity [4]: 45%

COc1ccc(-c2csc(Nc3ccc(-c4noc(C[C@@H]5CCCN5C(=N)N)n4)cc3)n2)cc1Cl
Activity [4]: 71%

N=C(N)N1CCC[C@H]1Cc1nc(-c2ccc(Nc3nc(-c4ccc(C(F)(F)F)cc4)cs3)cc2)no1
Ki (Sphingosine kinase 2 [3]): 390 nM
Activity [4]: 36%

Cc1ccc(-c2csc(Nc3ccc(-c4noc(C[C@@H]5CCCN5C(=N)N)n4)cc3)n2)cc1C
Activity [4]: 67%

N=C(N)N1CCC[C@H]1Cc1nc(-c2ccc(Oc3nc(-c4ccc(C(F)(F)F)cc4)cs3)cc2)no1
Activity [4]: 55%

N=C(N)N1CCC[C@H]1Cc1nc(-c2ccc(Nc3nc(-c4ccncc4)cs3)cc2)no1
Activity [4]: 94%

Cc1ccc(-c2csc(Nc3ccc(-c4noc(C[C@@H]5CCCN5C(=N)N)n4)cc3)n2)cc1
Activity [4]: 80%

COc1cccc(-c2csc(Nc3ccc(-c4noc(C[C@@H]5CCCN5C(=N)N)n4)cc3)n2)c1
Activity [4]: 100%

N=C(N)N1CCC[C@H]1Cc1nc(-c2ccc(Nc3nc(-c4ccc(-c5cccc(C(F)(F)F)c5)cc4)cs3)cc2)no1
Activity [4]: 85%

N=C(N)N1CCC[C@H]1Cc1nc(-c2ccc(Nc3nc(-c4ccc(Cl)c(Cl)c4)cs3)cc2)no1
Activity [4]: 46%

N=C(N)N1CCC[C@H]1Cc1nc(-c2ccc(Nc3nc(-c4cccc(OC(F)(F)F)c4)cs3)cc2)no1
Activity [4]: 82%

N=C(N)N1CCC[C@H]1Cc1nc(-c2ccc(Nc3nc(-c4cc(F)cc(F)c4)cs3)cc2)no1
Activity [4]: 43%

N=C(N)N1CCC[C@H]1Cc1nc(-c2ccc(Nc3nc(-c4ccc(Cl)cc4)cs3)cc2)no1
Activity [4]: 51%

N=C(N)N1CCC[C@H]1Cc1nc(-c2ccc(Nc3nc(-c4cc5ccccc5o4)cs3)cc2)no1
Activity [4]: 67%

N=C(N)N1CCC[C@H]1Cc1nc(-c2ccc(Nc3nc(-c4ccc(Br)cc4)cs3)cc2)no1
Activity [4]: 46%

CCCCCCCCc1ccc2cc(-c3noc(C4CCCN4C(=N)N)n3)ccc2c1 (single isomer, unassigned)
Ratio Ki [8]: 10
Ki (Sphingosine kinase 2 [9]): 1300 nM
Ki (Sphingosine kinase 1 [10]): 12000 nM

N=C(N)N1CCC[C@H]1Cc1nc(-c2ccc(Nc3nc(-c4ccc(F)c(F)c4)cs3)cc2)no1
Activity [4]: 51%

N=C(N)N1CCC[C@H]1Cc1nc(-c2ccc(Nc3nc(-c4ccccc4F)cs3)cc2)no1
Activity [4]: 44%

N=C(N)N1CCC[C@H]1Cc1nc(-c2ccc(Nc3nc(-c4cccc(Cl)c4)cs3)cc2)no1
Activity [4]: 45%

COc1ccc(-c2csc(Nc3ccc(-c4noc(C[C@@H]5CCCN5C(=N)N)n4)cc3)n2)cc1OC
Activity [4]: 100%

N=C(N)N1CCC[C@H]1Cc1nc(-c2ccc(Nc3nc(-c4ccc(F)c(C(F)(F)F)c4)cs3)cc2)no1
Ki (Sphingosine kinase 2 [3]): 170 nM
Activity [4]: 33%

N=C(N)N1CCC[C@H]1Cc1nc(-c2ccc(Nc3nc(-c4cccc(C(F)(F)F)c4)cs3)cc2)no1
inhibition [1]: Dose-dependent effect
Ki (Sphingosine kinase 2 [3]): 90 nM
Activity [4]: 28%
inhibition [6]: Active

N=C(N)N1CCC[C@H]1Cc1nc(-c2ccc(Nc3nc(-c4ccccc4C(F)(F)F)cs3)cc2)no1
Activity [4]: 72%

CCCCCOc1ccc2cc(-c3noc([C@H]4[C@@H](O)CCN4C(=N)N)n3)ccc2c1
Ki (Sphingosine kinase 1 [11]): 730 nM

N=C(N)N1CCC[C@H]1Cc1nc(-c2ccc(Nc3nc(-c4cccc(-c5ccccc5)c4)cs3)cc2)no1
Activity [4]: 73%

N=C(N)N1CCC[C@H]1Cc1nc(-c2ccc(Nc3nc(-c4ccc(-c5ccc(F)cc5)cc4)cs3)cc2)no1
Activity [4]: 31%

N=C(N)N1CCC[C@H]1Cc1nc(-c2ccc(Nc3nc(-c4ccc(F)cc4)cs3)cc2)no1
Activity [4]: 55%

CN(c1ccc(-c2noc(C[C@@H]3CCCN3C(=N)N)n2)cc1)c1nc(-c2ccc(-c3ccccc3)cc2)cs1
inhibition [12]: inactive
Activity [4]: 100%

N=C(N)N1CCC[C@H]1Cc1nc(-c2ccc(Nc3nc(-c4cccnc4)cs3)cc2)no1
Activity [4]: 94%

— ChEMBL document CHEMBL4049441, “Transforming Sphingosine Kinase 1 Inhibitors into Dual and Sphingosine Kinase 2 Selective Inhibitors: Design, Synthesis, and in Vivo Activity” (J Med Chem, 2017)
